Experimental data taken from ChEMBL document CHEMBL1914406, “Inhibitory effect of novel 5-O-acyl juglones on mammalian DNA polymerase activity, cancer cell growth and inflammatory response” (Bioorg Med Chem, 2011).
Activity calls are given as the source filed them. The calls are words filed in the database; no cut-off is given here.

Assays:
HCT-116 [1] = assay: Cytotoxicity against human HCT116 cells by WST-1 assay relative to aphidicolin; type: functional, cell-based
[2] = Inhibition of calf primase of DNA polymerase alpha; design: species or system Bos taurus
Outline: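 Calf primase of pol α and mouse IMP dehydrogenase type II measured by standard assays per manufacturer's specifications. Activity relative to no-compound control (100%).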

[3] = Inhibition of human DNA polymerase delta using poly(dA)/oligo(dT)18 (A/T = 2/1) and dTTP as the DNA template-primer and nucleotide substrate after 60 mins
Outline: (§1)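 Compound in DMSO, sonicated 30 s. Premixed 0 °C, 10 min with enzyme (0.05 units) in 50 mM Tris-HCl pH 7.5, 1 mM DTT, 50% glycerol, 0.1 mM EDTA, then added to standard reaction mixture. Template-primers: poly(dA)/oligo(dT)18 (2/1) for pols, oligo(dT)18 for TdT, poly(rA)/oligo(dT)18 for HIV-1 RT, with [3H]dTTP. 60 min at 37 °C (Taq 74 °C). Activity relative to no-inhibitor control; mean ± SE of three experiments.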

HCT-116 [4] = assay: Cytotoxicity against human HCT116 cells by WST-1 assay relative to etoposide; type: functional, cell-based
[5] = molecular target: DNA nucleotidylexotransferase (Bos taurus, UniProt P06526); assay: Inhibition of calf thymus TdT using oligo(dT)18 (3'-OH) and dTTP as the DNA template-primer and nucleotide substrate after 60 mins; outline: as §1
HCT-116 [6] = assay: Cytotoxicity against human HCT116 cells by WST-1 assay; type: functional, cell-based
Outline: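 HCT116 colon carcinoma cells (ATCC) grown in McCoy's 5A with 10% FBS, penicillin and streptomycin, 37 °C, 5% CO2. Plated at 1 × 10⁴ cells/well together with compound, which was diluted from a 10 mM DMSO stock into medium (final 0.5% DMSO). Incubated 24 h. Viability read by WST-1, expressed relative to untreated cells.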

Bos taurus = organism: Bos taurus; assay: Inhibition of calf DNA polymerase alpha using bovine deoxyribonuclease 1-treated DNA and dNTP as the DNA template-primer and nucleotide substrate at 10 uM after 60 mins
HCT-116 [7] = assay: Cytotoxicity against human HCT116 cells by WST-1 assay relative to camptothecin; type: functional, cell-based
[8] = Inhibition of cauliflower DNA polymerase alpha using poly(dA)/oligo(dT)18 (A/T = 2/1) and dTTP as the DNA template-primer and nucleotide substrate after 60 mins; design: species or system Brassica oleracea var. botrytis; outline: as §1
RAW264.7 = assay: Antiinflammatory activity in mouse RAW264.7 cells assessed as inhibition of LPS-induced TNFalpha secretion at 5 uM treated 30 mins before LPS challenge measured after 24 hrs by ELISA; type: functional, cell-based
Outline: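 RAW264.7 cells in MEM with 4.5 g/L glucose, 10% FCS, 5 mM L-glutamine, at 37 °C in 5% CO2. Seeded at 5 × 10⁴ cells/well and grown 24 h. Compound (final 1 and 5 µM) given 30 min before 100 ng/mL LPS. After 24 h, TNF-α in the medium measured by ELISA, relative to the no-compound value (100%). Mean ± SE, n = 4.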

DNA nucleotidylexotransferase, sequence (P06526 whole entry): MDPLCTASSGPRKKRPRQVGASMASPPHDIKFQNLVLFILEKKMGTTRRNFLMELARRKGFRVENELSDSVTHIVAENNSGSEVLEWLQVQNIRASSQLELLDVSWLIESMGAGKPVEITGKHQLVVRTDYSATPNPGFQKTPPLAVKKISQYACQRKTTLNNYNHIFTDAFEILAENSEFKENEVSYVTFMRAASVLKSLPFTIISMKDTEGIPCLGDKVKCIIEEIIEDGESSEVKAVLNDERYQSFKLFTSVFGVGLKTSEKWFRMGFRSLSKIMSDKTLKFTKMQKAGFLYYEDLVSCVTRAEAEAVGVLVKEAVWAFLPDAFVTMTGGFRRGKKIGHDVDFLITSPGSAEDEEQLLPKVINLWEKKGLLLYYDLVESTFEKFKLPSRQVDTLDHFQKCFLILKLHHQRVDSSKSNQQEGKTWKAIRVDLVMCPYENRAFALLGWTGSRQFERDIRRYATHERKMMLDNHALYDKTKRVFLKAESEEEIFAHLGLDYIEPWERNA

For `CCCCCCCC/C=C\CCCCCCCC(=O)Oc1cccc2c1C(=O)C=CC2=O`, the Activity (HCT-116 [1]) was “Active”, the IC50 [2] was > 100 µM and the IC50 [3] was 0.74 µM. For the same compound, the Activity (HCT-116 [4]) was “Active”, the IC50 [5] was 11.9 µM and the Activity (HCT-116 [6]) was “Active”. The inhibition (Bos taurus) was “Active”, the Activity (HCT-116 [7]) was “Active” and the IC50 [8] was > 200 µM.

In the case of `CCCCCCCCCCCC(=O)Oc1cccc2c1C(=O)C=CC2=O`, the IC50 [2] is reported as > 100 µM, the IC50 [5] is reported as 8.4 µM and the Activity (RAW264.7) is reported as “Active”. For the same compound, the inhibition (Bos taurus) was “Active” and the IC50 [8] was > 100 µM.
